The structures appear in SMILES notation.

Activity and inhibition in vivo data for 37 compounds are collected here from ChEMBL document CHEMBL1149585, “Toward the development of chemoprevention agents. Part 1: Design, synthesis, and anti-inflammatory activities of a new class of 2,5-disubstituted-dioxacycloalkanes” (Bioorg Med Chem, 2007).

For data set [1], the system named is Mus musculus. Kind of data set: Antiinflammatory activity against xylene-induced ear edema in Kunming mouse assessed as edema weight at 20 mg/kg, po after 2 hrs relative to control. Format: functional. In outline: (§1)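 Male Kunming mice (groups of 12; n = 11 per table footnote) were dosed orally as a suspension in 0.5% CMC, with CMC vehicle and positive control groups. After 30 min, 0.03 ml xylene went on both surfaces of the right ear, with the left ear as control. Mice were killed 2 h later. 7 mm ear punches were weighed, and edema was taken as right minus left weight. Groups were compared by one-way ANOVA, p < 0.05.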

The test system of data set [2] is Mus musculus. Put plainly: Antiinflammatory activity against xylene-induced ear edema in Kunming mouse assessed as edema weight at 30 mg/kg, po after 2 hrs relative to control. Format: functional. The method, boiled down: as §1
Data set [3] has as its system Mus musculus. Put plainly: Inhibition of xylene-induced ear edema in Kunming mouse at 30 mg/kg, po after 2 hrs relative to control. The data set is classed as functional. The method, boiled down:
as §1

Data set [4] concerns Mus musculus. Kind of data set: Toxicity in mouse assessed as tail bleeding time at 200 mg/kg, po after 90 mins. Format: organism-based. Also on record: dose 200 mg/kg, route oral. The following applies: in vivo, 1.5 h. In outline:
(§2)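 Male mice (18–22 g) were dosed orally, and bleeding time was recorded before dosing and at each post-dose time. Each mouse was held in a tube with its tail protruding, and a 2 mm tail cut was made. Blood was wiped away with tissue every 30 s until bleeding ceased, and the time was recorded. The comparison group received NS.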

Data set [5] deals with Mus musculus. Kind of data set: Toxicity in mouse assessed as tail bleeding time at 200 mg/kg, po after 30 mins. Format: organism-based. Also on record: dose 200 mg/kg, route oral. The following applies: in vivo, 0.5 h. In outline:
as §2

For data set [6], the system named is Mus musculus. Kind of data set: Toxicity in mouse assessed as tail bleeding time at 200 mg/kg, po after 45 mins. The data set is classed as organism-based. Also noted: dose 200 mg/kg, route oral. The following applies: in vivo, 0.75 h. The method, boiled down:
as §2

In data set [7] the test system is Mus musculus. Kind of data set: Toxicity in mouse assessed as tail bleeding time at 200 mg/kg, po after 60 mins. Also noted: dose 200 mg/kg, route oral. To be noted: in vivo, 1 h. The data set is classed as organism-based. The method, boiled down:
as §2

The subject of data set [8] is Mus musculus. Kind of data set: Inhibition of xylene-induced ear edema in Kunming mouse at 20 mg/kg, po after 2 hrs relative to control. Format: functional. The method, boiled down:
as §1

In the case of `O=C(N[C@H](CO)CCO)c1ccccc1`, the Activity in data set [1] came to 4.01 mg.

`O=Cc1ccc(Cl)cc1`: the Activity in data set [1] was 3.8 mg.

In the case of `O=C(Cc1ccccc1)NC(CO)CCO` (single isomer, unassigned), in data set [1], the Activity worked out at 3.44 mg.

Turning to `Cc1ccc(C=O)cc1`, the Activity in data set [1] is 3.72 mg.

As to `O=Cc1ccccc1` [BENZALDEHYDE], in data set [1], the Activity came out at 3.45 mg.

For the compound `O=C(NC(CO)CO)c1ccccc1`, the Activity in data set [1] was determined as 3.25 mg.

In the case of `O=C/C=C/c1ccccc1`, the Activity in data set [1] amounted to 3.4 mg.

As to `CC(=O)Oc1ccccc1C(=O)O` [ASPIRIN], the Activity in data set [2] is 1.85 mg. In data set [3], testing at 30 mg/kg gave an inhibition in vivo of 40.7%.

In the case of `O=C(Cc1ccccc1)NC(CO)CO`, the Activity in data set [1] is 3.88 mg.

On to `O=C(N[C@H](CO)CCCO)c1ccccc1`, for which, in data set [1], the Activity is on record as 3.38 mg.

For `O=C(Cc1ccccc1)N[C@H]1CO[C@H](c2cccc([N+](=O)[O-])c2)OC1`, the Activity in data set [4] came to 118.6 s; in data set [5], 117.7 s; in data set [6], 118.5 s; in data set [7] it was 119.2 s. In data set [8], this compound returned an inhibition in vivo at 20 mg/kg of 42.6%.

`O=C(N[C@H]1CO[C@@H](c2ccc(Cl)cc2)OC1)c1ccccc1`: the Activity came out at 119.4 s in data set [4], 118 s in data set [5], 118.9 s in data set [6] and 120.9 s in data set [7]. Also, the inhibition in vivo at 20 mg/kg in data set [8] came out at 28.5%.

Turning to `O=Cc1cccc([N+](=O)[O-])c1` [3-NITROBENZALDEHYDE], in data set [1], the Activity is recorded as 3.5 mg.

Regarding `O=C(N[C@H]1CO[C@H](c2cccc([N+](=O)[O-])c2)OC1)c1ccccc1`, the Activity in data set [4] came out at 118.7 s; in data set [5], 118.8 s; in data set [6], 118 s; in data set [7], 118.4 s. Besides, in data set [8], the inhibition in vivo at 20 mg/kg came out at 45.2%.

Take `O=C(N[C@H]1CO[C@@H](c2ccc([N+](=O)[O-])cc2)OC1)c1ccccc1`: the Activity in data set [4] is given as 119.4 s; in data set [5], 119.4 s; in data set [6], 118.7 s; in data set [7], 120.6 s. This compound returned an inhibition in vivo at 20 mg/kg in data set [8] of 44.2%.

Consider `C[C@@H]1O[C@H](c2ccccc2)OC[C@H]1NC(=O)c1ccccc1`, for which the Activity is 118.9 s in data set [4], 118.7 s in data set [5], 118.9 s in data set [6] and 118.6 s in data set [7]. Moreover, 20 mg/kg produced 43.9% inhibition in vivo in data set [8].

As to `O=C(N[C@H]1CO[C@@H](c2cccc([N+](=O)[O-])c2)OC1)c1ccccc1`, the Activity in data set [4] is 120.2 s; in data set [5], 119.3 s; in data set [6] it was 118.2 s; in data set [7], 119.1 s. This compound also registered an inhibition in vivo at 20 mg/kg in data set [8] of 42.9%.

For `O=C(N[C@H]1CO[C@H](c2ccc([N+](=O)[O-])cc2)OC1)c1ccccc1`, the Activity in data set [4] was determined as 118.9 s; in data set [5] it was 119.5 s; in data set [6], 117.7 s; in data set [7] it was 118.6 s. In data set [8], at 20 mg/kg the inhibition in vivo was 48.7%.

As to `C[C@@H]1O[C@H](c2ccc(Cl)cc2)OC[C@H]1NC(=O)Cc1ccccc1`, the Activity in data set [4] came to 119 s; in data set [5], 118.4 s; in data set [6], 119.6 s; in data set [7], 118.6 s. This compound also registered an inhibition in vivo at 20 mg/kg in data set [8] of 46.1%.

Turning to `O=Cc1ccc([N+](=O)[O-])cc1`, in data set [1], the Activity was determined as 3.39 mg.

With `O=C(Cc1ccccc1)NC(CO)CCCO` (single isomer, unassigned), in data set [1], the Activity came out at 3.53 mg.

On to `C[C@@H]1O[C@H](c2ccc(Cl)cc2)OC[C@H]1NC(=O)c1ccccc1`, for which the Activity in data set [4] is reported as 118.6 s; in data set [5] it was 119.6 s; in data set [6], 118.6 s; in data set [7], 118.7 s. In data set [8], the inhibition in vivo at 20 mg/kg came out at 47.1%.

Take `CC(O)C(CO)NC(=O)Cc1ccccc1` (single isomer, unassigned): the Activity in data set [1] was 3.35 mg.

As to `C[C@@H]1O[C@@H](c2cccc([N+](=O)[O-])c2)OC[C@H]1NC(=O)c1ccccc1`, the Activity stood at 118.3 s in data set [4], 118.9 s in data set [5], 119.2 s in data set [6] and 117.4 s in data set [7]. In data set [8], this compound showed an inhibition in vivo at 20 mg/kg of 42%.

For the compound `C[C@@H](O)[C@H](CO)NC(=O)c1ccccc1`, the Activity in data set [1] turned out to be 3.32 mg.

For the compound `O=C(Cc1ccccc1)N[C@H]1CO[C@@H](c2ccc([N+](=O)[O-])cc2)OC1`, the Activity in data set [4] turned out to be 117.7 s; in data set [5], 120.7 s; in data set [6], 120.2 s; in data set [7] it was 117.6 s. For the same compound, in data set [8], the inhibition in vivo at 20 mg/kg worked out at 43.3%.

As for `Cc1ccc([C@H]2OC[C@@H](NC(=O)c3ccccc3)[C@H](C)O2)cc1`, the Activity in data set [4] is 118.7 s; in data set [5], 120.9 s; in data set [6], 121 s; in data set [7], 119.8 s. In addition, in data set [8], the inhibition in vivo at 20 mg/kg is 46.1%.

As for `O=C(Cc1ccccc1)N[C@H]1CO[C@@H](c2ccc(Cl)cc2)OC1`, the Activity in data set [4] was determined as 118.4 s; in data set [5] it was 117.9 s; in data set [6] it was 119.2 s; in data set [7], 119.5 s. Moreover, at 20 mg/kg the inhibition in vivo in data set [8] was 43.6%.

In the case of `C[C@@H]1O[C@@H](c2ccc(Cl)cc2)OC[C@H]1NC(=O)c1ccccc1`, the Activity is given as 118.7 s in data set [4], 118.3 s in data set [5], 118.9 s in data set [6] and 118.5 s in data set [7]. Moreover, the inhibition in vivo at 20 mg/kg in data set [8] stood at 56.4%.

Regarding `O=C(Cc1ccccc1)N[C@H]1CO[C@H](c2ccc([N+](=O)[O-])cc2)OC1`, the Activity was 117.7 s in data set [4], 120.7 s in data set [5], 120.2 s in data set [6] and 117.6 s in data set [7]. In addition, the inhibition in vivo at 20 mg/kg in data set [8] was found to be 44.6%.

As to `C[C@@H]1O[C@H](c2ccc([N+](=O)[O-])cc2)OC[C@H]1NC(=O)Cc1ccccc1`, the Activity is 117.2 s in data set [4], 117.8 s in data set [5], 118.5 s in data set [6] and 117.9 s in data set [7]. The same compound showed an inhibition in vivo at 20 mg/kg in data set [8] of 55.1%.

Consider `Cc1ccc([C@@H]2OC[C@@H](NC(=O)c3ccccc3)[C@H](C)O2)cc1`, for which the Activity in data set [4] is 117.7 s; in data set [5], 120.4 s; in data set [6] it was 118.5 s; in data set [7] it was 118.9 s. Also, 20 mg/kg produced 44.9% inhibition in vivo in data set [8].

`C[C@H]1O[C@@H](c2ccc(Cl)cc2)OC[C@H]1NC(=O)Cc1ccccc1`: the Activity in data set [4] stood at 119 s; in data set [5], 118.4 s; in data set [6], 119.6 s; in data set [7], 118.6 s. For the same compound, the inhibition in vivo at 20 mg/kg in data set [8] is 46.4%.

For the compound `Cc1ccc([C@H]2OC[C@@H](NC(=O)Cc3ccccc3)CO2)cc1`, the Activity is 119.2 s in data set [4], 117.2 s in data set [5], 118.6 s in data set [6] and 118.4 s in data set [7]. This compound came in with an inhibition in vivo at 20 mg/kg in data set [8] of 36.5%.

Regarding `O=C(Cc1ccccc1)N[C@H]1CO[C@H](c2ccccc2)OC1`, the Activity was found to be 118.9 s in data set [4], 118.5 s in data set [5], 119.3 s in data set [6] and 117.8 s in data set [7]. In data set [8], this compound returned an inhibition in vivo at 20 mg/kg of 37.8%.

With `C[C@@H]1O[C@H](c2ccccc2)OC[C@H]1NC(=O)Cc1ccccc1`, the Activity in data set [4] is on record as 117.9 s; in data set [5], 118.5 s; in data set [6], 119 s; in data set [7], 118.6 s. In data set [8], the inhibition in vivo at 20 mg/kg came to 41.3%.

On to `C[C@@H]1O[C@@H](c2ccc([N+](=O)[O-])cc2)OC[C@H]1NC(=O)c1ccccc1`, for which the Activity in data set [4] is given as 118.9 s; in data set [5], 118.4 s; in data set [6] it was 119.2 s; in data set [7], 117.2 s. For the same compound, 20 mg/kg produced 57.4% inhibition in vivo in data set [8].

The inhibition in vivo is the relative decrease from the control value, in per cent. A high value points to a response far below the control.
